Assay results as given in ChEMBL document CHEMBL3108698, “Targeting low-druggability bromodomains: fragment based screening and inhibitor design against the BAZ2B bromodomain” (J Med Chem, 2013).

Experiments:
[1] = biological target: Bromodomain adjacent to zinc finger domain protein 2B (Homo sapiens) (UniProt Q9UIF8); assay: Displacement of biotinylated H3Kac14 peptide from His6-tagged human BAZ2B expressed in Escherichia coli BL21(DE3) at 200 uM after 30 mins by AlphaLISA assay relative to control
[2] = biological target: Bromodomain-containing protein 2 (Homo sapiens) (UniProt P25440); assay: Binding affinity to BRD2 bromodomain-2 (unknown origin) assessed as change in melting temperature at 100 uM by differential scanning fluorimetric analysis
Outline: (§1)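 SYPRO Orange (1:1000) thermal shift with 2 μM bromodomain and 100 μM compound (final), 0.1% DMSO final, in 10 mM HEPES, 500 mM NaCl, 5% glycerol, 0.5 mM TCEP. Tm taken as the minimum of the negative first derivative of the melt curve. Run in triplicate; averages reported.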

[3] = biological target: Bromodomain-containing protein 2 (Homo sapiens) (UniProt P25440); assay: Binding affinity to BRD2 bromodomain-1 (unknown origin) assessed as change in melting temperature at 100 uM by differential scanning fluorimetric analysis; outline: as §1
[4] = biological target: CREB-binding protein (Homo sapiens) (UniProt Q92793); assay: Binding affinity to CREBBP (unknown origin) assessed as change in melting temperature at 100 uM by differential scanning fluorimetric analysis; outline: as §1

Bromodomain adjacent to zinc finger domain protein 2B (Homo sapiens), sequence (Q9UIF8 whole entry, the tested form may be a part): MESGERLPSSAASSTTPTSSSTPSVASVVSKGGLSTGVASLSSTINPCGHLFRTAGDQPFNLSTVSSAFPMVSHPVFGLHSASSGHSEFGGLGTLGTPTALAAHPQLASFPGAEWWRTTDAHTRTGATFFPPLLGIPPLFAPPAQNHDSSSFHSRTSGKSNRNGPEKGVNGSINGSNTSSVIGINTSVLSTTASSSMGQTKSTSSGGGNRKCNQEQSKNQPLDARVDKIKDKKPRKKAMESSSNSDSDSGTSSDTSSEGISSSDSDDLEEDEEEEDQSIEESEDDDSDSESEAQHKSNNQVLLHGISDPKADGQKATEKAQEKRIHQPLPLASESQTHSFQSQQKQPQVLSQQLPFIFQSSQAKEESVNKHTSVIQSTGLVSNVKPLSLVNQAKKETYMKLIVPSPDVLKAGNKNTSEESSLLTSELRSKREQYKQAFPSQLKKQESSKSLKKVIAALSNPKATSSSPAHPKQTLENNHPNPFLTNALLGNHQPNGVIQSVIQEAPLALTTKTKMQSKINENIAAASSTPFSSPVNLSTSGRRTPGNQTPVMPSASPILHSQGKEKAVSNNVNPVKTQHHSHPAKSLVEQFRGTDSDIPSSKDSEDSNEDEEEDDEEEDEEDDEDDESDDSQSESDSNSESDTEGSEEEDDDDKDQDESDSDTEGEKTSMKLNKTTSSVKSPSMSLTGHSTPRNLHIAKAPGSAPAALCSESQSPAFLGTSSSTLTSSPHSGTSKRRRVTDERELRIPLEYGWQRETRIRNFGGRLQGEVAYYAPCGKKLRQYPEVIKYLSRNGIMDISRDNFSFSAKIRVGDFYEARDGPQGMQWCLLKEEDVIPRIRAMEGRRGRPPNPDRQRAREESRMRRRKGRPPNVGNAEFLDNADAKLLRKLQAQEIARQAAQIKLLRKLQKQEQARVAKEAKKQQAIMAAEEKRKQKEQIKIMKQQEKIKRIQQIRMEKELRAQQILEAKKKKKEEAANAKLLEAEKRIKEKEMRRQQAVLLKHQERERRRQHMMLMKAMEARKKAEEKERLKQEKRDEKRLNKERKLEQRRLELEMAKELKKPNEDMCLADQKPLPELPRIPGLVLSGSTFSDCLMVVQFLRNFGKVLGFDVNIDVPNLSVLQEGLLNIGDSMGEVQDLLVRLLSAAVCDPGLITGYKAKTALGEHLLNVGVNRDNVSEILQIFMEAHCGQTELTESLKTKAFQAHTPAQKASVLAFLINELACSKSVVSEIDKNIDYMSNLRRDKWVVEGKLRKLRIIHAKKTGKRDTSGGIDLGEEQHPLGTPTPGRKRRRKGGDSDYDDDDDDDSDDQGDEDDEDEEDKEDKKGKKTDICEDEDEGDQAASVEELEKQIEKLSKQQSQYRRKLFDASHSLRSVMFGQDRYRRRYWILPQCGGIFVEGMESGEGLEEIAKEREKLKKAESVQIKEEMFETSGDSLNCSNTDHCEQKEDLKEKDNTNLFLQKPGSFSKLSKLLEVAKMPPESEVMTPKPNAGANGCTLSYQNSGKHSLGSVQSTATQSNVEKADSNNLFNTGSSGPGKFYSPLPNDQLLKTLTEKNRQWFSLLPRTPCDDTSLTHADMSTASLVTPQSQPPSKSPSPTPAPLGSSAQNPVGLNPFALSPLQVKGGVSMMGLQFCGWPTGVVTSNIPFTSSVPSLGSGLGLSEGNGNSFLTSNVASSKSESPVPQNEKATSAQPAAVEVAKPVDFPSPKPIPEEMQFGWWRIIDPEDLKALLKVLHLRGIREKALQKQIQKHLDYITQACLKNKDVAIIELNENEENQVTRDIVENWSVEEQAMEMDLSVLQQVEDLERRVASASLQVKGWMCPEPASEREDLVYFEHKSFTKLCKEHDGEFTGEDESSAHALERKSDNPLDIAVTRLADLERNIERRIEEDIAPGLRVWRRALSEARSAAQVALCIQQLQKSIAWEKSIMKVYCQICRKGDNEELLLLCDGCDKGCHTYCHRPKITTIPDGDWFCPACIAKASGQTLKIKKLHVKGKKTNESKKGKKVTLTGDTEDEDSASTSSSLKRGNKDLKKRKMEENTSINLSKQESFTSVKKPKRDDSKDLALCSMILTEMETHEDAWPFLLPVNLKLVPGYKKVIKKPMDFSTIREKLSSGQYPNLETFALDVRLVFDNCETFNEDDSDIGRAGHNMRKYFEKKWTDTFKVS
Bromodomain-containing protein 2 (Homo sapiens), sequence (P25440 whole entry, looked up): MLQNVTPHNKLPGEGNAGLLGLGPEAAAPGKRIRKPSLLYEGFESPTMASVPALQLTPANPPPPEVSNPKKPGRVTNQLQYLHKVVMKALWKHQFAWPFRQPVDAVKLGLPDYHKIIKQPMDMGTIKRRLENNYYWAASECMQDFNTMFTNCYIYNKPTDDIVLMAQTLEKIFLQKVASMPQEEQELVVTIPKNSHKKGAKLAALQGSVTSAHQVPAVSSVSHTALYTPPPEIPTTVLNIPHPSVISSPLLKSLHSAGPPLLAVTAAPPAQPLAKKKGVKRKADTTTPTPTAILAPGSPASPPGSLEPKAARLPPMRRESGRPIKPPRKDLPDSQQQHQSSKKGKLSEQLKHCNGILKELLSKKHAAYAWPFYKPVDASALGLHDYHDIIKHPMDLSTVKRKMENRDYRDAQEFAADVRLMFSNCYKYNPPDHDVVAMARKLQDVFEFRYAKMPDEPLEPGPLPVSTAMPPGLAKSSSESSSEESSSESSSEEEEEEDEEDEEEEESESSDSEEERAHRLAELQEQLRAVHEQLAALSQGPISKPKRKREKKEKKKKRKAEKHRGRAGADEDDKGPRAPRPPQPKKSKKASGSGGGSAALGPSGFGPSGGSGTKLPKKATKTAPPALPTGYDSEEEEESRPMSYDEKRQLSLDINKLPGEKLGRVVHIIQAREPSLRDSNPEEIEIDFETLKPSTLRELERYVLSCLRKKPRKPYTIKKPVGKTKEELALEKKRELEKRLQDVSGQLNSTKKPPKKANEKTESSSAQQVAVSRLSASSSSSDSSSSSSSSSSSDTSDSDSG

## CC(=O)N1CCc2[nH]c3ccc(C(=O)O)cc3c2C1
[1]
  inhibition: 48%

## CC(=O)N1CCc2c(c3cc(Br)ccc3n2C(=O)OC(C)(C)C)C1
[1]
  inhibition: 38%

## CC(=O)N1CCc2[nH]c3ccc(Oc4ccccc4)cc3c2C1
[1]
  inhibition: 65%

## CNC(=O)N1CCc2[nH]c3ccc(Cl)cc3c2C1
[2]
  ΔTm: -0.2 °C
[3]
  ΔTm: -0.6 °C
[4]
  ΔTm: 2.1 °C

## CC(=O)N1CCc2[nH]c3ccc(N(C)C(C)=O)cc3c2C1
[1]
  inhibition: 65%

## CC(=O)N1CCc2c(c3cccc4c3n2C(=O)CN4C)C1
[1]
  inhibition: 63%

## CC(=O)N1CCc2[nH]c3ccc(Br)cc3c2C1
[2]
  ΔTm: 3.5 °C
[3]
  ΔTm: 7.3 °C
[4]
  ΔTm: 8.1 °C

## CC(=O)N1CCc2c(c3cc(Br)ccc3n2S(=O)(=O)c2ccc(C)cc2)C1
[1]
  inhibition: 60%

## CC(=O)N1CCc2c(c3cccc4c3n2CCS4)C1
[1]
  inhibition: 70%

## CC(=O)N1CCc2[nH]c3ccc(-c4cccnc4)cc3c2C1
[1]
  inhibition: 55%

## CC(=O)N1CCc2[nH]c3c(O)ccc(Cl)c3c2C1
[1]
  inhibition: 52%
